The values below come from ChEMBL document CHEMBL4028810, “Synthesis and biological evaluation of novel chalcone derivatives as a new class of microtubule destabilizing agents” (Eur J Med Chem, 2017).

pIC50: −log10 of the molar value. Some results are limits rather than exact numbers.

One experiment concerns SK-OV-3. The experiment in a line: Cytotoxicity against human SKOV3 cells after 48 hrs by MTT assay. The class given is functional, cell-based. As to conditions: SK-OV-3, 48 h. The method, boiled down:
(§1)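 Log-phase cells were seeded at about 1 × 10⁵ cells/mL in 96-well plates and allowed to settle 12 h at 37 °C in 5% CO₂. Compounds were added at five concentrations for 48 h. Absorbance was read at dual wavelength 570/630 nm. Survival was expressed as a percentage of control, and IC50 was calculated by the Bliss method (n = 5). Each test was run in triplicate.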
On the technique in general: Formazan colour is commonly taken as a measure of viable cells.

A further experiment concerns L02. Briefly: Cytotoxicity against human HL7702 cells after 48 hrs by MTT assay. Format: cell-based. The settings on record: L02, 48 h. An outline of the steps:
as §1

Experiment [1] relates to NCI-H460. Briefly: Induction of apoptosis in human NCI-H460 cells assessed as increase in ROS generation after 24 hrs by DCFH-DA staining based flow cytometric method. Format: functional, cell-based. The method, boiled down: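 NCI-H460 cells in six-well plates were treated 24 h at 5 or 10 µM, with untreated cells as control. Cells were pelleted at 2000 rpm, washed twice in ice-cold PBS and resuspended in 10 µM DCFH-DA in cell-free medium for 20 min at 37 °C in the dark. After two more PBS washes, fluorescence was read by flow cytometry.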
(In flow cytometry, cells or beads pass a laser one at a time.)

Another experiment deals with A549. The experiment in a line: Cytotoxicity against human A549 cells after 48 hrs by MTT assay. Format: functional, cell-based. The settings on record: A549, 48 h. The method, boiled down: as §1
The test system of experiment [2] is NCI-H460. Briefly: Induction of apoptosis in human NCI-H460 cells assessed as necrotic cells at 5 uM after 24 hrs by Annexin V-FITC/propidium iodide staining based flow cytometric method (reference value: 1.84%). Format: functional.
Experiment [3] concerns NCI-H460. Briefly: Induction of apoptosis in human NCI-H460 cells assessed as late apoptotic cells at 5 uM after 24 hrs by Annexin V-FITC/propidium iodide staining based flow cytometric method (reference value: 0.839%). Format: functional.
Experiment [4] concerns NCI-H460. Briefly: Disruption of mitochondrial membrane potential in human NCI-H460 cells after 24 hrs by JC-1 staining based flow cytometric method. Format: functional, cell-based. An outline of the steps: (§2)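 NCI-H460 cells were treated 24 h at 5 or 10 µM, with untreated cells as control. The medium was replaced, and the JC-1 probe was added 20 min later. Cells were then pelleted at 2000 rpm, washed twice in ice-cold PBS and analysed by flow cytometry with excitation at 488 nm and emission at 530 and 590 nm.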

The test system of experiment [5] is NCI-H460. Briefly: Cell cycle arrest in human NCI-H460 cells assessed as accumulation at G1-phase at 5 uM after 48 hrs by propidium iodide staining based flow cytometric method (reference value: 75.84%). Format: functional.
A further experiment relates to T-24. The experiment in a line: Cytotoxicity against human T24 cells after 48 hrs by MTT assay. As to conditions: T-24, 48 h. The class given is functional, cell-based. The method, boiled down:
as §1

Experiment [6] can be described thus: Resistant factor, ratio of IC50 for human A549/TR cells to IC50 for human A549 cells. The class given is functional. An outline of the steps:
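The resistance index is IC50 on the paclitaxel-resistant line divided by IC50 on the parental sensitive line (A549 or HeLa). Both IC50 values come from the 48 h, five-concentration growth assay with 570/630 nm absorbance read-out and Bliss-method calculation.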

A short description of experiment [7]: Cytotoxicity against human HeLa/TR cells after 48 hrs by MTT assay. The class given is functional, cell-based. The method, boiled down: as §1
Experiment [8] has as its system NCI-H460. Briefly: Disruption of mitochondrial membrane potential in human NCI-H460 cells assessed as collapse of mitochondrial membrane potential at 5 uM after 24 hrs by JC-1 staining based flow cytometric method (reference value: 1.98%). The class given is functional. An outline of the steps: as §2
For experiment [9], the system named is NCI-H460. Briefly: Induction of apoptosis in human NCI-H460 cells assessed as down regulation of Bcl2 expression after 48 hrs by Western blot method. Format: functional, cell-based. An outline of the steps:
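NCI-H460 cells were treated 48 h at various concentrations. Cells were washed in ice-cold PBS and lysed on ice for 20 min, and lysates were spun at 20000 g and 4 °C for 5 min. Protein was quantified by BCA, and equal amounts were run on 12% SDS-PAGE and transferred to PVDF. Membranes were blocked in 5% milk/TBST, probed overnight at 4 °C with primary antibodies (β-actin as reference), then with peroxidase secondary for 2 h. Bands were detected by chemiluminescence.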
For orientation: A western blot detects proteins with antibodies after separation by electrophoresis.

Turning to `COc1ccc(/C=C/C(=O)c2cc(OC)c(OC)c(OC)c2)cc1OCC(=O)Nc1ccccc1Cl`, the pIC50 (commonly the IC50 on a negative log10 scale, so that one unit is a factor of ten) in the experiment with SK-OV-3 was 5.20; in the experiment with L02 it was under 4.30; with A549 it was 5.28; in the experiment on T-24, 5.24; in experiment [7] it was 5.23. In addition, the Activity entry with NCI-H460 [1] is “Dose-dependent effect”; in the experiment with NCI-H460 [2] it was 1.1%; in the experiment with NCI-H460 [3], 3.45%; with NCI-H460 [4], “Dose-dependent effect”; with NCI-H460 [5], 59.12%; with NCI-H460 [8] it was 3.13%. Also, in the experiment with NCI-H460 [9], the Activity result is “Dose-dependent effect”. Besides, the “Ratio IC50” value in [6] is 1.2.
